According to ChEMBL document CHEMBL1938319, “Design, synthesis, and in vitro antiproliferative activity of novel Dasatinib derivatives” (Bioorg Med Chem Lett, 2012):
pIC50: −log10 of the molar value.

Assays:
[1] = tested on: K562; assay: Growth inhibition of human K562 cells at 10 uM after 72 hrs by WST-8 reagent based MTT assay; assay type: functional; conditions: K562, 72 h, read-out: GI
Procedure, shortened: (§1)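 Single-concentration screen at 10 μM on K562 or U937 cells in RPMI1640 with 10% FBS, 5.0 × 10³ cells/well, settled 4 h, then 72 h exposure at 37 °C, 5% CO₂. WST-8/1-methoxyphenazinium reagent added for 1.5 h. A450 read with 650 nm correction. Growth given as % absorbance relative to vehicle control, averaged over three independent experiments.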

[2] = tested on: U-937; assay: Growth inhibition of human U937 cells at 10 uM after 72 hrs by WST-8 reagent based MTT assay; assay type: functional; conditions: U-937, 72 h, read-out: GI; procedure, shortened: as §1
[3] = tested on: U-937; assay: Cytotoxicity against human U937 cells after 72 hrs by WST-8 reagent based MTT assay; assay type: functional, cell-based; conditions: U-937, 72 h
Procedure, shortened: (§2)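 K562 or U937 cells in RPMI1640 with 10% FBS, 5.0 × 10³ cells/well, settled 4 h at 37 °C, 5% CO₂. Exposed to compound for 72 h. Medium removed, then WST-8 reagent (5 mM WST-8, 0.2 mM 1-methoxyphenazinium salt, 150 mM NaCl) added for 1.5 h at 37 °C. Absorbance read at 450 nm, corrected at 650 nm, as % of vehicle control. IC50 from concentration–response curve fitting. Three independent experiments averaged.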

[4] = tested on: K562; assay: Cytotoxicity against human K562 cells after 72 hrs by WST-8 reagent based MTT assay; assay type: functional, cell-based; conditions: K562, 72 h; procedure, shortened: as §2

In the case of `COc1cc2c(Nc3ccc4sc(C(=O)Nc5c(C)cccc5Cl)cc4c3)ncnc2cc1OCCCN1CCOCC1`, the inhibition of growth at 10 µM [1] was 9.99%, the inhibition of growth at 10 µM [2] was 56.2% and the pIC50 [3] was 5.04.

Work on `COc1cc2c(Nc3ccc4sc(C(=O)Nc5c(C)cccc5Cl)cc4c3)ncnc2cc1OCCCN1CCCCC1` yielded an inhibition of growth at 10 µM [1] of 71.8%, an inhibition of growth at 10 µM [2] of 75.7% and a pIC50 [4] of 5.40. For the same compound, the pIC50 [3] was 5.36.

Work on `CCN(CCO)CCCOc1cc2ncnc(Nc3ccc4sc(C(=O)Nc5c(C)cccc5Cl)cc4c3)c2cc1OC` yielded an inhibition of growth at 10 µM [1] of 59.8%, an inhibition of growth at 10 µM [2] of 76.9% and a pIC50 [4] of 5.05. It also gave a pIC50 [3] of 5.37.

With `CCN(CC)CCCOc1cc2ncnc(Nc3ccc4sc(C(=O)Nc5c(C)cccc5Cl)cc4c3)c2cc1OC` the inhibition of growth at 10 µM [1] was 72.5%, the inhibition of growth at 10 µM [2] was 78% and the pIC50 [4] was 5.45. The pIC50 [3] was 5.40.

For `COc1cc2c(Nc3ccc4sc(C(=O)Nc5c(C)cccc5Cl)cc4c3)ncnc2cc1OCCCN1CCN(C)CC1`, the inhibition of growth at 10 µM [1] was 51.2%, the inhibition of growth at 10 µM [2] was 76% and the pIC50 [4] was 5.01. For the same compound, the pIC50 [3] was 5.46.

`COc1cc2c(Nc3ccc4sc(C(=O)Nc5c(C)cccc5Cl)cc4c3)ncnc2cc1OCCCN1CCCCC1C` (stereo not drawn) gave an inhibition of growth at 10 µM [1] of 84.2%, an inhibition of growth at 10 µM [2] of 80.2% and a pIC50 [4] of 5.67. It also gave a pIC50 [3] of 5.46.

`Cc1nc(Nc2ccc3sc(C(=O)Nc4c(C)cccc4Cl)cc3c2)cc(N2CCOCC2)n1` was tested, and the inhibition of growth at 10 µM [1] was 13.9% and the inhibition of growth at 10 µM [2] was 8.37%.

For `Cc1nc(Nc2ccc3sc(C(=O)Nc4c(C)cccc4Cl)cc3c2)cc(N2CCCCC2)n1`, the inhibition of growth at 10 µM [1] was 8.78%, the inhibition of growth at 10 µM [2] was 20.6% and the pIC50 [3] was 4.70.

For `Cc1nc(Nc2ccc3sc(C(=O)Nc4c(C)cccc4Cl)cc3c2)cc(N2CCN(C)CC2)n1`, the inhibition of growth at 10 µM [1] was 32.4%, the inhibition of growth at 10 µM [2] was 40.6% and the pIC50 [4] was 4.77. The pIC50 [3] was 4.82.

For `CCN1CCN(c2cc(Nc3ccc4sc(C(=O)Nc5c(C)cccc5Cl)cc4c3)nc(C)n2)CC1`, the inhibition of growth at 10 µM [1] was 33.9%, the inhibition of growth at 10 µM [2] was 46.5% and the pIC50 [4] was 4.77. The pIC50 [3] was 4.88.

For `Cc1nc(Nc2ccc3sc(C(=O)Nc4c(C)cccc4Cl)cc3c2)cc(N2CCN(CCO)CC2)n1`, the inhibition of growth at 10 µM [1] was 27.8%, the inhibition of growth at 10 µM [2] was 37.1% and the pIC50 [4] was 4.66. For the same compound, the pIC50 [3] was 4.86.

`Cc1nc(Nc2ccc3sc(C(=O)Nc4c(C)cccc4Cl)cc3c2)cc(N2CCC(C)CC2)n1` gave an inhibition of growth at 10 µM [1] of 20.5%, an inhibition of growth at 10 µM [2] of 24.6% and a pIC50 [4] of 4.65. The pIC50 [3] was 4.69.

`Cc1nc(Nc2ncc(C(=O)Nc3c(C)cccc3Cl)s2)cc(N2CCN(CCO)CC2)n1` [DASATINIB] was tested, and the inhibition of growth at 10 µM [1] was 37.4%, the inhibition of growth at 10 µM [2] was 37.2% and the pIC50 [4] was 4.89. It also gave a pIC50 [3] of 4.87.
